Experimental data taken from ChEMBL document CHEMBL4376860, “Discovery of Novel Dual Poly(ADP-ribose)polymerase and Phosphoinositide 3-Kinase Inhibitors as a Promising Strategy for Cancer Therapy” (J Med Chem, 2020).
Calls of active or inactive are those of the source. The calls are words filed in the database; no cut-off is given here.

Columns and labels:
MDA-MB-468 [1] = assay: Induction of apoptosis in human MDA-MB-468 cells assessed as necrotic cells at 1 uM measured after 72 hrs in presence of PARP inhibitor olaparib by Annexin V-FITC/propidium iodide staining based flow cytometry (reference value: 0.13%); assay type: functional
MDA-MB-468 [2] = assay: Induction of apoptosis in human MDA-MB-468 cells assessed as early apoptotic cells at 1 uM measured after 72 hrs in presence of PARP inhibitor olaparib by Annexin V-FITC/propidium iodide staining based flow cytometry (reference value: 3.88%); assay type: functional
A2780 = assay: cells; details: Homo sapiens, A2780, 168 h, read-out: pIC50 (converted)
[3] = Toxicity in BALB/c mouse xenografted with human MDA-MB-468 cells assessed as mortality at 50 mg/kg, ip administered every 2 days for 34 days in presence of PARP inhibitor olaparib; assay type: organism-based; details: in vivo
Method in brief: (§1)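 Nude mice bearing subcutaneous right-flank MDA-MB-468 tumours (2 × 10^6 exponential-phase cells implanted). Randomised at about 100 mm³ tumour volume; 6 mice per group. Dosed ip every 2 days for 34 days. Vehicle controls received PBS with 5% DMSO. Body weight and tumour size recorded every 2 days; tumour volume calculated as ab²/2 from caliper diameters.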

A549 = assay: cells; details: Homo sapiens, A549, 168 h, read-out: pIC50 (converted)
Ramos = assay: cells; details: Homo sapiens, 168 h, read-out: pIC50 (converted)
MDA-MB-468 [4] = assay: cells; details: Homo sapiens, MDA-MB-468, 168 h, read-out: pIC50 (converted)
MDA-MB-468 [5] = assay: Inhibition of PI3K in human MDA-MB-468 cells assessed as reduction in RAD51 foci formation at 1 uM measured after 72 hrs in presence of PARP inhibitor olaparib by DAPI staining based immunofluorescence microscopic analysis; assay type: cell-based
Method in brief: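 RAD51 foci in MDA-MB-468 cells on coverslips after 72 h drug exposure. Cells fixed (3% formaldehyde), permeabilized (0.1% Triton X-100), blocked in 10% FBS/PBS, incubated overnight at 4 °C with rabbit anti-RAD51 polyclonal, then secondary antibody plus DAPI. Foci and percent positive cells (>5 foci per cell) counted from about 200 cells. Mean ± SD of three independent experiments.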

MDA-MB-468 [6] = assay: Inhibition of PI3K in human MDA-MB-468 cells assessed as reduction in BRCA2 mRNA level at 1 uM in presence of PARP inhibitor olaparib by Trizol reagent-based RT-PCR analysis; assay type: cell-based
Method in brief: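 Total RNA from treated MDA-MB-468 cells extracted with TRIzol. BRCA1 or BRCA2 mRNA quantified by real-time PCR with GAPDH as internal control. Results given as fold change relative to the internal control. Mean ± SD of three independent experiments.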

Mus musculus = assay: In vivo inhibition of PI3K in BALB/c mouse xenografted with human MDA-MB-468 cells assessed as reduction in BRCA1 expression at 50 mg/kg, ip administered every 2 days for 34 days measured post-last dose by Western blot analysis; assay type: functional, organism-based
[7] = target: Phosphatidylinositol 4,5-bisphosphate 3-kinase catalytic subunit delta isoform (Homo sapiens, UniProt O00329); assay: Inhibition of PI3Kdelta (unknown origin) using PIP2 as substrate measured after 2 hrs by ADP-glo plus luminescence assay
Method in brief: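 ADP-Glo Plus luminescence assay in 50 µL of 10 mM Tris-HCl pH 7.5 with 25 µM ATP, 9.75 µM PIP2, 4 mM MgCl2, 50 mM NaCl, 0.05% Chaps, 1 mM DTT, 5% glycerol and 2% DMSO. Enzyme: PI3Kα and β at 60 ng/mL, δ at 45 ng/mL. Ten-point 3-fold dilutions from 1 µM. Incubation at room temperature for 1 h (α, β) or 2 h (δ). IC50 by nonlinear regression.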

[8] = target: Phosphatidylinositol 4,5-bisphosphate 3-kinase catalytic subunit alpha isoform (Homo sapiens, UniProt P42336); assay: Inhibition of PI3Kalpha (unknown origin) using PIP2 as substrate measured after 1 hr by ADP-glo plus luminescence assay
[9] = Toxicity in BALB/c mouse xenografted with human MDA-MB-468 cells assessed as mortality at 50 mg/kg, ip administered every 2 days for 34 days; assay type: organism-based; details: in vivo; method in brief: as §1
MDA-MB-468 [10] = assay: Activation of ERK in human MDA-MB-468 cells assessed as increase in ERK autophosphorylation at T202 residue at 1 uM measured after 6 to 72 hrs by Western blot analysis; assay type: cell-based
Method in brief: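 MDA-MB-468 cells seeded in six-well plates, incubated overnight, then treated for 6 h, with 1‰ (v/v) DMSO medium as control. Lysates cleared at 4 °C, protein quantified by BCA, resolved by 8-12% SDS-PAGE and transferred to PVDF. Membranes blocked in 5% BSA/TBST, probed with primary antibodies (pERK-Thr202, total ERK, cleaved PARP, β-actin) and HRP secondary. ECL detection, band densitometry.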

Chain of Phosphatidylinositol 4,5-bisphosphate 3-kinase catalytic subunit alpha isoform (P42336 whole entry, canonical isoform): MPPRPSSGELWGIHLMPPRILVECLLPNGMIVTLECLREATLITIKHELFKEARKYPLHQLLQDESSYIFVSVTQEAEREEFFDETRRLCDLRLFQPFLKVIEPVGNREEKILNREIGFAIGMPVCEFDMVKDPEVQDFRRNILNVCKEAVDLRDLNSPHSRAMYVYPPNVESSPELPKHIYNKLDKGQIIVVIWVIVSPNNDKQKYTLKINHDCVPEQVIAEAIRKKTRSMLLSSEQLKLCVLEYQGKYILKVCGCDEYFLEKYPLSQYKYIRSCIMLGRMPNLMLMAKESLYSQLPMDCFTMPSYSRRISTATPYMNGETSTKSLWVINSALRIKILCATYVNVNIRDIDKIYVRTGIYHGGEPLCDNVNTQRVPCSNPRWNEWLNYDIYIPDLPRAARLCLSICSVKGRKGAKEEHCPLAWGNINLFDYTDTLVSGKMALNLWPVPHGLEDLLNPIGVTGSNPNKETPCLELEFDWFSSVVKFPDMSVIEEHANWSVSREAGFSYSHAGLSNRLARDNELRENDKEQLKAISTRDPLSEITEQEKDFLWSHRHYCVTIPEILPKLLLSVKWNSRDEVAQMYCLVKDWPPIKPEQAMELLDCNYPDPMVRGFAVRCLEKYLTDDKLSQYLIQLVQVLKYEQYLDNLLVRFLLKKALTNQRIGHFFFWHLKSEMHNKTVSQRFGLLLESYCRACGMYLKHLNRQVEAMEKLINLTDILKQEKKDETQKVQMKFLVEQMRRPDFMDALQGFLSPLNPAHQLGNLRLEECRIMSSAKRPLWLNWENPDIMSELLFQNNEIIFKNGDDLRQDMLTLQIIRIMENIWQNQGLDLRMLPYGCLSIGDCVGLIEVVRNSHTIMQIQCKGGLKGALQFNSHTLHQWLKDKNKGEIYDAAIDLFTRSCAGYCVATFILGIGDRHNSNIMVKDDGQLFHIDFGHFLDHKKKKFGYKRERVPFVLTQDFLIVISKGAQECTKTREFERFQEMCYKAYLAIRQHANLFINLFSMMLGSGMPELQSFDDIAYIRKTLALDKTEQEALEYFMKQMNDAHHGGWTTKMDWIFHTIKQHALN
Chain of Phosphatidylinositol 4,5-bisphosphate 3-kinase catalytic subunit delta isoform (O00329 whole entry, canonical isoform): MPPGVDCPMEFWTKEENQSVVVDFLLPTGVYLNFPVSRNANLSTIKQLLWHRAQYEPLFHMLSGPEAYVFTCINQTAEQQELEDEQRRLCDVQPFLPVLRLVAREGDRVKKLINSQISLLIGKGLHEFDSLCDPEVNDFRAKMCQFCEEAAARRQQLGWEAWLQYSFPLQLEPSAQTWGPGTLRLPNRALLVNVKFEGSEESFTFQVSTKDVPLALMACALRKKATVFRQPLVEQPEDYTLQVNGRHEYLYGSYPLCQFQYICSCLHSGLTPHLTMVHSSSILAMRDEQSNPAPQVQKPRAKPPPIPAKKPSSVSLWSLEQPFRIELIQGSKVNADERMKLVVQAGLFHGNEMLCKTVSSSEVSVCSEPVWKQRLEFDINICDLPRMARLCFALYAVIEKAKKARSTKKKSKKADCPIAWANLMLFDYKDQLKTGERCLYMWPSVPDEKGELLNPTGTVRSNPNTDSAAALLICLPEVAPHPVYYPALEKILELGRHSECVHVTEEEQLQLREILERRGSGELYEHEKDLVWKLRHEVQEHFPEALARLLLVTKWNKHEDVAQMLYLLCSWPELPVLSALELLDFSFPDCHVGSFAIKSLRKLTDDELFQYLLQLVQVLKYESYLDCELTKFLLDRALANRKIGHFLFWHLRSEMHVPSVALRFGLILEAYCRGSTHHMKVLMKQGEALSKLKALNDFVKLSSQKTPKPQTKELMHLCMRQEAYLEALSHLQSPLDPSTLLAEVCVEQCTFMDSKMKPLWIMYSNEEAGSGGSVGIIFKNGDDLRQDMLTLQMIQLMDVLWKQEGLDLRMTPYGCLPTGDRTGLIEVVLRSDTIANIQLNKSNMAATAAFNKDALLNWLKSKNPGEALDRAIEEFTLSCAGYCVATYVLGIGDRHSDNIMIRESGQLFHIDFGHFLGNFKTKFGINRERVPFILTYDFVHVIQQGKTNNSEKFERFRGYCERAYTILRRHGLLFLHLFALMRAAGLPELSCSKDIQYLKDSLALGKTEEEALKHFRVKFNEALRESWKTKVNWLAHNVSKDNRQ

With `Nc1cc(C(F)(F)F)c(-c2cc(N3CCOCC3)nc(N3CCOCC3)n2)cn1` [BUPARLISIB] as the compound, how does the Activity (MDA-MB-468 [1]) read?
Its Activity is 1.48%.

What about the Activity (MDA-MB-468 [2]) of the same compound?
The Activity was 9.21%.

And the IC50 (A2780)?
The IC50 was 347 nM.

And the Activity [3]?
Its Activity is “Non-Toxic”.

What about the IC50 (A549) of the same compound?
Its IC50 is 646 nM.

What about the IC50 (Ramos) of the same compound?
The IC50 was 1170 nM.

And the IC50 (MDA-MB-468 [4])?
The IC50 was 1290 nM.

What about the inhibition (MDA-MB-468 [5]) of the same compound?
Its inhibition is “Active”.

And the inhibition (MDA-MB-468 [6])?
The inhibition was “Active”.

For `Nc1cc(C(F)(F)F)c(-c2nc3c(c(N4CCOCC4)n2)CCN(C(=O)c2cc(Cc4n[nH]c(=O)c5ccccc45)ccc2F)C3)cn1`, which inhibition (Mus musculus) is on record?
Its inhibition is “Active”.

What about the IC50 [7] of the same compound?
The IC50 was 7.41 nM.

What about the IC50 [8] of the same compound?
Its IC50 is 5.62 nM.

What about the Activity [9] of the same compound?
The Activity was “Non-Toxic”.

And the Activity (MDA-MB-468 [10])?
The Activity was “Active”.
